pIC50: −log10 of the molar value.
Experiments:
Vero = test: Cytotoxicity against African green monkey Vero cells measured after 72 hrs by MTT assay; type: cell-based; conditions: Chlorocebus sabaeus
Outline: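 Log-phase Vero cells (0.8 × 10^4/well) in RPMI-1640 + 10% heat-inactivated FBS at 37 °C, 5% CO2 were exposed 72 h to serial dilutions (10.0–200.0 µM; stocks in DMSO). MTT was then added for 4 h and absorbance read. Quadruplicates, three experiments; IC50 by nonlinear regression.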

Trypanosoma cruzi [1] = test: Antitrypanosomal activity against Trypanosoma cruzi TINF/CH/1956/Tulahuen;DTU 6 epimastigotes measured after 72 hrs by Neubauer hemocytometer; type: functional, organism-based; conditions: TINF/CH/1956/Tulahuen;DTU 6, 72 h
Trypanosoma cruzi [2] = test: Antitrypanosomal activity against Trypanosoma cruzi MHOM/Pe/2011/Arequipa;DTU 5 epimastigotes measured after 72 hrs by Neubauer hemocytometer; type: functional, organism-based; conditions: MHOM/Pe/2011/Arequipa;DTU 5, 72 h
Trypanosoma cruzi [3] = test: Antitrypanosomal activity against Trypanosoma cruzi IRHOD/CO/2008/SN3;DTU 1 epimastigotes measured after 72 hrs by Neubauer hemocytometer; type: functional, organism-based; conditions: IRHOD/CO/2008/SN3;DTU 1, 72 h
[4] = Selectivity index, ratio of IC50 for African green monkey Vero cells to IC50 for Trypanosoma cruzi MHOM/Pe/2011/Arequipa;DTU 5; type: toxicity; conditions: read-out: Selectivity Index
Outline: (§1)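 SI = Vero IC50 / epimastigote IC50. Vero cells were grown in RPMI-1640 with 10% FBS, seeded at 0.8 × 10^4 cells/well, exposed to 10.0–200.0 µM for 72 h, then given MTT for 4 h. Epimastigotes were grown in MTL with 10% FBS at 28 °C, 5 × 10^5/mL, exposed to 6.3–50 µM for 48 h, then resazurin for 24 h (570/600 nm). IC50s came from nonlinear regression.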

[5] = Selectivity index, ratio of IC50 for African green monkey Vero cells to IC50 for Trypanosoma cruzi IRHOD/CO/2008/SN3;DTU 1; type: toxicity; conditions: read-out: Selectivity Index; outline: as §1
[6] = Selectivity index, ratio of IC50 for African green monkey Vero cells to IC50 for Trypanosoma cruzi TINF/CH/1956/Tulahuen;DTU 6; type: toxicity; conditions: read-out: Selectivity Index; outline: as §1
Trypanosoma cruzi [7] = test: Antitrypanosomal activity against Trypanosoma cruzi MHOM/Pe/2011/Arequipa;DTU 5 amastigote forms measured after 72 hrs by Giemsa staining based assay; type: functional, organism-based; conditions: MHOM/Pe/2011/Arequipa;DTU 5, 72 h
Outline: (§2)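 Vero cells (1 × 10^4/well, on coverslips) left to adhere 24 h at 37 °C, 5% CO2, then infected with trypomastigotes at MOI 10:1 for 24 h. Free parasites were removed by three PBS washes. Compounds at 3.1, 6.25, 12.5, 25 and 50 µM were incubated 72 h, and amastigotes were counted after Giemsa staining. Triplicates, two separate experiments; IC50 by nonlinear regression.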

Trypanosoma cruzi [8] = test: Antitrypanosomal activity against bloodstream trypomastigote stage of Trypanosoma cruzi MHOM/Pe/2011/Arequipa; DTU 5 isolated from parasite infected BALB/c Albino mouse cardiac cells after 24 hrs by Neubauer chamber based cell counting method; type: functional, organism-based; conditions: DTU 5, 24 h
Outline: (§3)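 Bloodstream trypomastigotes were taken by cardiac puncture from infected BALB/c mice and diluted in RPMI + 10% heat-inactivated FBS. At 2 × 10^6/mL they were exposed to 3.1–50.0 µM (lower where needed) for 24 h at 37 °C, 5% CO2, and counted in a Neubauer chamber. Triplicates, at least three experiments; IC50 by nonlinear regression.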

Trypanosoma cruzi [9] = test: Antitrypanosomal activity against Trypanosoma cruzi IRHOD/CO/2008/SN3;DTU 1 amastigote forms measured after 72 hrs by Giemsa staining based assay; type: functional, organism-based; conditions: IRHOD/CO/2008/SN3;DTU 1, 72 h; outline: as §2
Trypanosoma cruzi [10] = test: Antitrypanosomal activity against bloodstream trypomastigote stage of Trypanosoma cruzi IRHOD/CO/2008/SN3;DTU 1 isolated from parasite infected BALB/c Albino mouse cardiac cells after 24 hrs by Neubauer chamber based cell counting method; type: functional, organism-based; conditions: IRHOD/CO/2008/SN3;DTU 1, 24 h; outline: as §3
Trypanosoma cruzi [11] = test: Antitrypanosomal activity against Trypanosoma cruzi TINF/CH/1956/Tulahuen;DTU 6 amastigote forms measured after 72 hrs by Giemsa staining based assay; type: functional, organism-based; conditions: TINF/CH/1956/Tulahuen;DTU 6, 72 h; outline: as §2
Trypanosoma cruzi [12] = test: Trypanocidal activity against Trypanosoma cruzi trypomastigote form infected in African green monkey Vero cells assessed as ratio of infected cells at 50 uM measured after 72 hrs by Giemsa staining based assay relative to control; type: functional
Outline: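 Vero cells (1 × 10^4/well, on coverslips) were infected with trypomastigotes at MOI 10:1 for 24 h and washed three times with PBS. They were treated at 3.1, 6.25, 12.5, 25 and 50 µM for 72 h at 37 °C in 5% CO2. Infected cells were counted after Giemsa staining. Triplicates, two separate determinations.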

[13] = Selectivity index, ratio of IC50 for African green monkey Vero cells to IC50 for Trypanosoma cruzi MHOM/Pe/2011/Arequipa; DTU 5 amastigote forms; type: toxicity; conditions: read-out: Selectivity Index
Outline: (§4)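 Vero cells (1 × 10^4/well) were infected with trypomastigotes at MOI 10:1 for 24 h and washed with PBS. They were then exposed to 3.1–50 µM for 72 h at 37 °C in 5% CO2, and amastigotes were counted after Giemsa staining. Triplicates in two determinations; nonlinear regression.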

[14] = Selectivity index, ratio of IC50 for African green monkey Vero cells to IC50 for Trypanosoma cruzi MHOM/Pe/2011/Arequipa; DTU 5 trypomastigote forms; type: toxicity; conditions: read-out: Selectivity Index
Outline: (§5)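 Bloodstream trypomastigotes were taken from BALB/c mice by cardiac puncture and diluted in RPMI with 10% FBS at 2 × 10^6/mL. They were incubated with 3.1–50.0 µM for 24 h at 37 °C in 5% CO2 and counted in a Neubauer chamber. Triplicate, at least three experiments; nonlinear regression.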

[15] = Selectivity index, ratio of IC50 for African green monkey Vero cells to IC50 for Trypanosoma cruzi IRHOD/CO/2008/SN3;DTU 1 amastigote forms; type: toxicity; conditions: read-out: Selectivity Index; outline: as §4
[16] = Selectivity index, ratio of IC50 for African green monkey Vero cells to IC50 for Trypanosoma cruzi IRHOD/CO/2008/SN3;DTU 1 trypomastigote forms; type: toxicity; conditions: read-out: Selectivity Index; outline: as §5
[17] = Selectivity index, ratio of IC50 for African green monkey Vero cells to IC50 for Trypanosoma cruzi TINF/CH/1956/Tulahuen;DTU 6 amastigote forms; type: toxicity; conditions: read-out: Selectivity Index; outline: as §4
[18] = Selectivity index, ratio of IC50 for African green monkey Vero cells to IC50 for Trypanosoma cruzi TINF/CH/1956/Tulahuen;DTU 6 trypomastigote forms; type: toxicity; conditions: read-out: Selectivity Index; outline: as §5
Trypanosoma cruzi [19] = test: Trypanocidal activity against Trypanosoma cruzi trypomastigote form infected in African green monkey Vero cells measured after 48 hrs by resazurin dye based assay; type: functional, organism-based
Trypanosoma cruzi [20] = test: Trypanocidal activity against Trypanosoma cruzi TINF/CH/1956/Tulahuen;DTU 6 trypomastigote forms infected in BALB/c albino mouse measured after 24 hrs by Neubauer chamber method; conditions: TINF/CH/1956/Tulahuen;DTU 6, 24 h

Row | SMILES | pIC50 (Vero) | pIC50 (Trypanosoma cruzi [1]) | pIC50 (Trypanosoma cruzi [2]) | pIC50 (Trypanosoma cruzi [3]) | selectivity ratio [4] | selectivity ratio [5] | selectivity ratio [6] | pIC50 (Trypanosoma cruzi [7]) | pIC50 (Trypanosoma cruzi [8]) | pIC50 (Trypanosoma cruzi [9]) | pIC50 (Trypanosoma cruzi [10]) | pIC50 (Trypanosoma cruzi [11]) | Ratio (Trypanosoma cruzi [12]) [%] | selectivity ratio [13] | selectivity ratio [14] | selectivity ratio [15] | selectivity ratio [16] | selectivity ratio [17] | selectivity ratio [18] | pIC50 (Trypanosoma cruzi [19]) | also measured
1 | COc1ccc(C(=O)CCNc2ccc(Cl)cc2)cc1 | 3.84 | 4.79 | 4.73 | 4.42 | 7.8 | 3.8 | 8.9 | 5.14 | 4.89 | 5.22 | 4.20 | 4.58 | 28 | 19.9 | 11.2 | 24.1 | 2.3 | 5.5 | 10.2 | 5.05 | pIC50 (Trypanosoma cruzi [20]): 4.85
2 | COc1ccc(C(=O)CCNCCc2ccc(F)cc2)cc1 | 4.18 | 4.69 | 4.45 | 4.77 | 1.9 | 3.9 | 3.3 |  |  |  |  |  |  |  |  |  |  |  |  |  | 
3 | O=C(CCN1CCN(c2ccc([N+](=O)[O-])cc2)CC1)c1ccc(O)cc1 | 4.46 | 4.37 | 4.61 | 4.89 | 1.4 | 2.7 | 0.8 |  |  |  |  |  |  |  |  |  |  |  |  |  | 
4 | O=C(CCN1CCN(c2ccc(F)cc2)CC1)c1ccc(O)cc1 | 4.30 | 4.89 | 4.61 | 5.00 | 2.1 | 5 | 3.9 |  |  |  |  |  |  |  |  |  |  |  |  |  | 
5 | COc1ccc(C(=O)CCNc2ccc(F)cc2)cc1 | 3.87 | 4.84 | 4.83 | 4.60 | 9 | 5.2 | 9.3 | 5.33 | 5.68 | 5.27 | 5.47 | 5.17 | 10 | 27.6 | 64.8 | 24.7 | 39.4 | 20.1 | 48.8 | 5.15 | pIC50 (Trypanosoma cruzi [20]): 5.57
6 | COc1ccc(C(=O)CCNCCc2ccc(C(F)(F)F)cc2)cc1 | 4.04 | 4.88 | 4.22 | 4.88 | 1.5 | 6.9 | 6.9 | 5.04 | 5.44 | 5.35 | 5.26 | 5.48 | 17 | 10 | 25 | 20.2 | 16.7 | 27.7 | 26.1 | 4.86 | pIC50 (Trypanosoma cruzi [20]): 5.46
7 | COc1ccc(C(=O)CCNc2ccc(C(F)(F)F)cc2)cc1 | 4.49 | 4.61 | 4.75 | 4.12 | 1.8 | 0.4 | 1.3 |  |  |  |  |  |  |  |  |  |  |  |  |  | 
8 | COc1ccc(C(=O)CCNCCc2ccc(Cl)cc2)cc1 | 4.27 | 4.82 | 4.29 | 4.84 | 1 | 3.7 | 3.5 |  |  |  |  |  |  |  |  |  |  |  |  |  | 
